Here are results for 30 molecules from ChEMBL document CHEMBL3600316, “Discovery of an 8-methoxytetrahydroisoquinoline derivative as an orally active N-type calcium channel blocker for neuropathic pain without CYP inhibition liability” (Bioorg Med Chem, 2015).

In series [1] the test system is Mus musculus. The series can be described thus: Antinociceptive activity in ddY mouse at 100 mg/kg, po by formalin test. The class given is functional.
Series [2] has as its target Cytochrome P450 2D6 (Homo sapiens, UniProt P10635). The series can be described thus: Inhibition of CYP2D6 (unknown origin) by fluorescence-based assay.
Series [3] in a line: Inhibition of N-type calcium channel in human IMR-32 cells by FLIPR calcium imaging assay. The series is classed as cell-based. The method, boiled down: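 FLIPR calcium imaging in IMR-32 human neuroblastoma cells with nitrendipine present to block endogenous L-type channels; IC50 determined in duplicate in one experiment, advanced compounds tested in several repeat assays.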

Series [4] concerns the target T1, CYP3A4 (Homo sapiens, UniProt P08684). The series can be described thus: Time-dependent inhibition of CYP3A4 in human liver microsomes assessed as residual enzyme activity using midazolam as substrate preincubated for 30 mins by fluorescence-based assay. Particulars: probe midazolam.
In series [5] the target is T1, CYP3A4. The series is described as follows: Reversible inhibition of CYP3A4 in human liver microsomes assessed as residual enzyme activity using midazolam as substrate by fluorescence-based assay. Conditions: probe midazolam.
In series [6] the test system is Rattus norvegicus. The series can be described thus: Analgesic activity in po dosed Sprague-Dawley rat L5/L6 SNL model assessed as reduction of mechanical allodynia. The class given is functional. The method, boiled down:
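Male Sprague-Dawley rats, L5/L6 spinal nerve ligation model; drug suspended/diluted in 0.5% methylcellulose, given orally at 0.3–10 mg/kg (dose as free form).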

The target of series [7] is Cytochrome P450 2C9 (Homo sapiens, UniProt P11712). The series can be described thus: Inhibition of CYP2C9 (unknown origin) by fluorescence-based assay. The class given is ADME. The method, boiled down: (§1)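 Fluorescence-based assay with fluorogenic substrate, as for CYP1A2 and 2D6; IC50 determined.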
Sequence of Cytochrome P450 2C9 (P11712 whole entry): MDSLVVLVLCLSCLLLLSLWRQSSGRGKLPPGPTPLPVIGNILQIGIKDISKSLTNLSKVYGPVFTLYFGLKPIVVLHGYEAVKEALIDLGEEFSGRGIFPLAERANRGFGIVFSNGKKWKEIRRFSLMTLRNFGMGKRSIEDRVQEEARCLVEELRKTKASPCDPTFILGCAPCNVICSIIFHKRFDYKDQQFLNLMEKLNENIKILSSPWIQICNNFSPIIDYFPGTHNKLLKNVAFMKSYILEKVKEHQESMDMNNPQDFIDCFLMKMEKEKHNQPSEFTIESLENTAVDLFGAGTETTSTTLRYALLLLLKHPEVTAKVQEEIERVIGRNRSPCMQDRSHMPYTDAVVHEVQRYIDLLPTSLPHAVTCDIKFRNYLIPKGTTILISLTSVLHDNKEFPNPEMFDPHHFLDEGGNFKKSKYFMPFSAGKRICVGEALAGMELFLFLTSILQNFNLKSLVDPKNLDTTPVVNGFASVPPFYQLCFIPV
Series [8] concerns the target Cytochrome P450 2C19 (Homo sapiens, UniProt P33261). The series can be described thus: Inhibition of CYP2C19 (unknown origin) by fluorescence-based assay. The series is classed as ADME. In a few lines: as §1
Series [9] concerns the target Voltage-gated L-type calcium channel (Homo sapiens, UniProt Q13936+Q13698+Q01668+O60840). The series can be described thus: Inhibition of L-type calcium channel in human IMR-32 cells by FLIPR calcium imaging assay. The class given is cell-based.
Series [10] is described as follows: Clearance in human liver microsomes. The series is classed as ADME. Particulars: read-out: CLH.

T1 sequence (P08684 whole entry): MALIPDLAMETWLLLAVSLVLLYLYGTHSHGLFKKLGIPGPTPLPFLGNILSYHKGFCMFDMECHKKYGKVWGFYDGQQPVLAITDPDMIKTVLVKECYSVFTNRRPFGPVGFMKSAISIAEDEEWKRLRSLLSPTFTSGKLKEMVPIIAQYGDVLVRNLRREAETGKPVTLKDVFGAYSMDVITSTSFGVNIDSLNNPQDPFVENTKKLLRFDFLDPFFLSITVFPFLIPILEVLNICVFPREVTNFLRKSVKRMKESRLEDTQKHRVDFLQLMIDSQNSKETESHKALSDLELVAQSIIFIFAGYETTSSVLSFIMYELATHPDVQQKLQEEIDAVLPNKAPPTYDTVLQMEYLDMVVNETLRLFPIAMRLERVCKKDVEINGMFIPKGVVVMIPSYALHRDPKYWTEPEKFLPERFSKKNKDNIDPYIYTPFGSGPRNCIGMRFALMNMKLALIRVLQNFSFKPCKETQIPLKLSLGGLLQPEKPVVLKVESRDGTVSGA
Sequence of Cytochrome P450 2D6 (P10635 whole entry): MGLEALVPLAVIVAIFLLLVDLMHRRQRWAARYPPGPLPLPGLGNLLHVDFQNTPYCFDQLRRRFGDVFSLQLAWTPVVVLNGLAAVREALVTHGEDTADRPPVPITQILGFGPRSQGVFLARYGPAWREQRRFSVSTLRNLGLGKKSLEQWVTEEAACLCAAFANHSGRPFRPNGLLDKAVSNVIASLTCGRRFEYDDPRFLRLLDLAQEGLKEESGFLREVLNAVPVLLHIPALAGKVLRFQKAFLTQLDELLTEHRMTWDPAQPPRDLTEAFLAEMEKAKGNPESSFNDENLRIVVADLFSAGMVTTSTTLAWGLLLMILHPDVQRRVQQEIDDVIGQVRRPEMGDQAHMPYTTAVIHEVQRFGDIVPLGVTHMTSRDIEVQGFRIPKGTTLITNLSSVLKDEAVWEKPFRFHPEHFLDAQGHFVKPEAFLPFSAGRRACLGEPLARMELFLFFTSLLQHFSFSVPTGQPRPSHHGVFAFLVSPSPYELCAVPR
Sequence of Cytochrome P450 2C19 (P33261 whole entry): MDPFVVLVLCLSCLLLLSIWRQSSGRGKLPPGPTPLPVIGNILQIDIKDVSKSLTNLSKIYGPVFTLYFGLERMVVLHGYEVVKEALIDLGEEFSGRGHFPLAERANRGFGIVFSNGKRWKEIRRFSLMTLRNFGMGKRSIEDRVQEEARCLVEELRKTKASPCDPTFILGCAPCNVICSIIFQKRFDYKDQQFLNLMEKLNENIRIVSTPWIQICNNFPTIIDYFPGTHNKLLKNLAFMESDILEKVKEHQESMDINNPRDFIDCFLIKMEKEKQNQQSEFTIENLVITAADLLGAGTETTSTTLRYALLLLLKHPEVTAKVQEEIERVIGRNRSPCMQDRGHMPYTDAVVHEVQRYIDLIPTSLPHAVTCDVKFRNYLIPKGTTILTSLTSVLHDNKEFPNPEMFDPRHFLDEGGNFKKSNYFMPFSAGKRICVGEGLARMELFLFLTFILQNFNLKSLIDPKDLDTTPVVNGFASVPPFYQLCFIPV

In series [1], `CC(C)C[C@@H](CO)NCC(=O)N1CCc2ccccc2C1C1CCCCC1` (stereo partly specified) yielded an inhibition in vivo at 100 mg/kg of 32%. In addition, the IC50 stood at 44 nM in series [2] and 1100 nM in series [3]. In addition, the activity at 30 min in series [4] was found to be 46%. Moreover, the activity in [5] came out at 69%.
Consider `CC(C)(O)CNCC(=O)N1CCc2ccccc2C1C1CCCCC1` (stereo unspecified), for which the inhibition in vivo at 100 mg/kg in series [1] came out at 7.7%. The half-maximal inhibitory concentration (IC50) in series [3] stood at 1700 nM.
As to `COc1cccc2c1[C@@H](c1ccccc1)N(C(=O)CNC[C@@H](C)O)CC2`, the IC50 in series [3] came to 3300 nM. In addition, in [4], the activity at 30 min came to 91%. In addition, in series [5], the activity was 110%.
With `C[C@@H](O)CNCC(=O)N1CCc2ccc(C#N)cc2C1C1CCCCC1` (stereo partly specified), in series [3], the IC50 came to 2600 nM.
For the molecule `O=C(CNCC1(O)CCCCC1)N1CCc2ccccc2[C@@H]1c1ccccc1`, the IC50 was < 390 nM in series [2] and 1000 nM in [3].
Turning to `C[C@@H](O)CNCC(=O)N1CCc2cccc(F)c2C1c1ccccc1` (stereo partly specified), the IC50 in [2] was 1300 nM; in [3] it was 1000 nM. In addition, the activity at 30 min in [4] is 95%. The activity in series [5] was determined as 103%.
For `O=C(CNCC1(O)CCCCC1)N1CCc2ccccc2C1C1CCCCC1` (stereo unspecified), the inhibition in vivo at 100 mg/kg in series [1] turned out to be 62%.
For the molecule `CCc1ccc2c(c1)C(C1CCCCC1)N(C(=O)CNC[C@@H](C)O)CC2` (stereo partly specified), the IC50 in series [2] came out at 1300 nM; in series [3], 890 nM. Further, in series [4], the activity at 30 min turned out to be 65%. The activity in [5] turned out to be 85%.
Regarding `C[C@@H](O)CNCC(=O)N1CCc2cccc(F)c2C1C1CCCCC1` (stereo partly specified), in series [3], the IC50 is 2500 nM.
As for `C[C@@H](O)CNCC(=O)N1CCc2ccccc2C1C1CCCCC1` (stereo partly specified), the inhibition in vivo at 100 mg/kg in series [1] stood at 39%. Besides, the half-maximal inhibitory concentration (IC50) stood at 1100 nM in series [2] and 2000 nM in series [3]. Besides, the activity at 30 min in [4] stood at 95%. Further, the activity in series [5] turned out to be 92%.
With `CC(C)(C)[C@@H](CO)NCC(=O)N1CCc2ccccc2C1C1CCCCC1` (stereo partly specified), 100 mg/kg produced 40% inhibition in vivo in [1]. The concentration for half-maximal inhibition (IC50) was determined as 68 nM in series [2] and 1400 nM in series [3]. The activity at 30 min in series [4] came out at 33%. Also, in series [5], the activity was determined as 65%.
For the molecule `CC(C)c1ccc2c(c1)C(C1CCCCC1)N(C(=O)CNC[C@@H](C)O)CC2` (stereo partly specified), the IC50 came to 1900 nM in [2] and 1300 nM in series [3]. Moreover, the activity at 30 min in [4] is 43%. Moreover, in [5], the activity was determined as 88%.
Turning to `C[C@@H](O)CNCC(=O)N1CCc2cc(C(N)=O)ccc2C1C1CCCCC1` (stereo partly specified), in series [3], the IC50 was > 10000 nM.
As for `C[C@@H](O)CNCC(=O)N1CCc2ccccc2[C@@H]1C1CCCCC1`, the inhibition in vivo at 100 mg/kg in series [1] is 55%. Further, the results for the IC50 in [2] and in series [3] were 1400 nM and 1700 nM, respectively. Further, the activity at 30 min in [4] worked out at 87%. In addition, the activity in [5] came to 105%.
As to `C[C@@H](O)CNCC(=O)N1CCc2ccc(F)cc2C1C1CCCCC1` (stereo partly specified), the values for the IC50 in series [2] and in series [3] were 1300 nM and 2300 nM, respectively. Also, the activity at 30 min in series [4] came out at 80%. Besides, the activity in [5] is 109%.
In the case of `C[C@@H](O)CNCC(=O)N1CCc2cc(C#N)ccc2C1C1CCCCC1` (stereo partly specified), the IC50 in [3] came out at 3100 nM.
In the case of `Cc1ccc2c(c1)CCN(C(=O)CNC[C@@H](C)O)C2C1CCCCC1` (stereo partly specified), in series [3], the IC50 worked out at 2400 nM.
With `CC[C@H](O)CNCC(=O)N1CCc2ccccc2C1C1CCCCC1` (stereo partly specified), in series [1], at 100 mg/kg the inhibition in vivo was 27%. For the same molecule, the IC50 in series [2] is < 300 nM; in series [3] it was 1900 nM. For the same molecule, the activity at 30 min in series [4] was 83%. The activity in [5] was found to be 81%.
Take `COc1cccc2c1C(C1CCCCC1)N(C(=O)CNC[C@@H](C)O)CC2` (stereo partly specified): the figures for the IC50 in [2] and in series [3] were 30200 nM and 1400 nM, respectively. In series [4], the activity at 30 min stood at 58%. For the same molecule, the activity in [5] turned out to be 85%.
The like results for `C[C@@H](O)CNCC(=O)N1CCc2cc(F)ccc2C1C1CCCCC1` (stereo partly specified) were, in that order, 1600 nM, 1600 nM, 91% and 92%.
As for `CC[C@@H](O)CNCC(=O)N1CCc2ccccc2C1C1CCCCC1` (stereo partly specified), in series [1], testing at 100 mg/kg gave an inhibition in vivo of 19%. In addition, the values for the IC50 in [2] and in [3] were 1000 nM and 1500 nM, respectively. The activity at 30 min in [4] came out at 88%. Besides, the activity in series [5] turned out to be 87%.
For `COc1ccc2c(c1)CCN(C(=O)CNC[C@@H](C)O)C2C1CCCCC1` (stereo partly specified), the IC50 is < 780 nM in series [2] and 1900 nM in series [3]. In addition, in [4], the activity at 30 min worked out at 97%. For the same molecule, in series [5], the activity is 93%.
`Cc1ccc2c(c1)C(C1CCCCC1)N(C(=O)CNC[C@@H](C)O)CC2` (stereo partly specified): in series [3], the IC50 worked out at 1700 nM.
Turning to `C[C@@H](O)CNCC(=O)N1CCc2ccccc2[C@@H]1c1ccccc1`, the IC50 in series [2] came out at 2200 nM; in series [3], 2400 nM. Also, the activity at 30 min in series [4] was found to be 94%. Also, the activity in series [5] is 98%.
Regarding `C[C@H](O)CNCC(=O)N1CCc2ccccc2C1C1CCCCC1` (stereo partly specified), the inhibition in vivo at 100 mg/kg in [1] came to 0%. The figures for the IC50 in [2] and in [3] were 1600 nM and 1500 nM, respectively. Also, in [4], the activity at 30 min was found to be 91%. Also, the activity in [5] is 96%.
In the case of `Cc1cccc2c1C(c1ccccc1)N(C(=O)CNC[C@@H](C)O)CC2` (stereo partly specified), the IC50 in series [2] was 5600 nM; in series [3], 1300 nM. The activity at 30 min in [4] is 89%. The activity in series [5] was determined as 100%.
Consider `C[C@@H](O)CNCC(=O)N1CCc2c(F)cccc2C1C1CCCCC1` (stereo partly specified), for which the IC50 in series [2] was < 390 nM; in series [3] it was 1200 nM. The activity at 30 min in series [4] is 49%. Also, in series [5], the activity came to 95%.
Consider `COc1ccc2c(c1)C(C1CCCCC1)N(C(=O)CNC[C@@H](C)O)CC2` (stereo partly specified), for which the IC50 in series [2] is 3700 nM; in series [3], 1600 nM. The activity at 30 min in series [4] worked out at 83%. Besides, the activity in series [5] stood at 97%.
On to `COc1cccc2c1[C@H](c1ccccc1)N(C(=O)CNC[C@@H](C)O)CC2`, for which the ED50 in series [6] was 2.8 mg/kg. Besides, in [1], the inhibition in vivo at 100 mg/kg was 77%. Moreover, the half-inhibitory concentration (IC50) is > 50000 nM in [7], > 50000 nM in [8], > 10000 nM in series [9] and 1400 nM in [3]. Besides, the activity at 30 min in series [4] was found to be 90%. In addition, the activity in [5] came out at 94%. Also, the CLint scaled in [10] amounted to 45.9 mL/min/kg.
As for `COc1cccc2c1CCN(C(=O)CNC[C@@H](C)O)C2C1CCCCC1` (stereo partly specified), the IC50 in series [2] is < 780 nM; in [3] it was 2000 nM. The activity at 30 min in series [4] was determined as 63%. In addition, the activity in [5] amounted to 107%.
